In ChEMBL document CHEMBL1157725 (Bioorg Med Chem, 2010):
Active and inactive are the calls of the source. The rule behind the calls is not given here.

Experiments:
HOP-62 = test: Growth inhibition of human HOP62 cells after 48 hrs by SRB assay; type: functional; details: HOP-62, 48 h
[1] = Inhibition of tubulin polymerization by turbidimetry
Summary of the method: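 Tubulin at 10 µM (1.0 mg/mL). Polymerization followed turbidimetrically at 350 nm in temperature-controlled spectrophotometers.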

SF-295 = test: Growth inhibition of human SF295 cells after 48 hrs by SRB assay; type: functional; details: SF-295, 48 h
Summary of the method: (§1)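 This is the NCI cell-line panel. Cells are exposed for 48 h to five concentrations in 10-fold serial dilution. Growth is read by the SRB protein assay, and GI₅₀ is calculated from log dose–response curves.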

NCI-H322M = test: Growth inhibition of human NCI-H322M cells after 48 hrs by SRB assay; type: functional
OVCAR-8 = test: Growth inhibition of human OVCAR8 cells after 48 hrs by SRB assay; type: functional; details: OVCAR-8, 48 h; summary of the method: as §1
MCF7 [2] = test: Cell cycle arrest in human MCF7 cells by accumulation at G2/M phase at 10 uM after 48 hrs by flow cytometry (Rvb=5.9%); type: functional
SK-MEL-2 = test: Growth inhibition of human SK-MEL-2 cells after 48 hrs by SRB assay; type: functional; details: SK-MEL-2, 48 h
Summary of the method: (§2)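 NCI human tumor cell line panel. Cells exposed for 48 h to five concentrations in a 10-fold serial dilution. Growth inhibition read as total cell protein by sulforhodamine B staining. GI50 calculated from log dose–response curves.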

A498 = test: Growth inhibition of human A498 cells after 48 hrs by SRB assay; type: functional; details: A498, 48 h; summary of the method: as §1
SN12C = test: Growth inhibition of human SN12C cells after 48 hrs by SRB assay; type: functional; summary of the method: as §2
NCI/ADR-RES = test: Growth inhibition of human NCI/ADR-RES cells after 48 hrs by SRB assay; type: functional; summary of the method: as §1
ACHN = test: Growth inhibition of human ACHN cells after 48 hrs by SRB assay; type: functional; summary of the method: as §1
DU-145 = test: Growth inhibition of human DU145 cells after 48 hrs by SRB assay; type: functional; details: DU-145, 48 h; summary of the method: as §1
TK-10 = test: Growth inhibition of human TK10 cells after 48 hrs by SRB assay; type: functional; details: TK-10, 48 h; summary of the method: as §2
[3] = Displacement of [3H]colchicine from tubulin at 5 uM by DEAE-cellulose filter method
UACC-62 = test: Growth inhibition of human UACC62 cells after 48 hrs by SRB assay; type: functional; details: UACC-62, 48 h; summary of the method: as §2
MCF7 [4] = test: Cell cycle arrest in human MCF7 cells by accumulation at G2/M phase at 5 uM after 48 hrs by flow cytometry (Rvb=5.9%); type: functional
UACC-257 = test: Growth inhibition of human UACC257 cells after 48 hrs by SRB assay; type: functional; details: UACC-257, 48 h; summary of the method: as §2
NCI-H460 = test: Growth inhibition of human NCI-H460 cells after 48 hrs by SRB assay; type: functional; details: NCI-H460, 48 h
HUVEC = test: Antiangiogenic activity in HUVEC cells assessed inhibition of tube formation at 1 uM after 16 hrs by tube formation assay; type: functional, cell-based; details: Homo sapiens
Summary of the method: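 HUVEC cells (1 × 10⁵) are seeded onto a Matrigel surface and tube formation is scored after treatment.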

SK-MEL-5 = test: Growth inhibition of human SK-MEL-5 cells after 48 hrs by SRB assay; type: functional; details: SK-MEL-5, 48 h; summary of the method: as §2
A549 = test: Growth inhibition of human A549 cells after 48 hrs by SRB assay; type: functional; details: A549, 48 h
[5] = Displacement of [3H]colchicine from tubulin at 50 uM by turbidimetry; details: in the assay text read “by DEAE-cellulose filter method” for “by turbidimetry”
Summary of the method: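 Binding of [³H]colchicine to tubulin (1.0 µM, 0.1 mg/mL) is measured by the DEAE-cellulose filter method. The radioligand is at 5.0 µM and test agents at 5 or 50 µM. Each is run in triplicate.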

OVCAR-3 = test: Growth inhibition of human OVCAR-3 cells after 48 hrs by SRB assay; type: functional; details: OVCAR-3, 48 h; summary of the method: as §1
UO-31 = test: Growth inhibition of human UO31 cells after 48 hrs by SRB assay; type: functional; details: UO-31, 48 h; summary of the method: as §2
SF-268 = test: Growth inhibition of human SF268 cells after 48 hrs by SRB assay; type: functional; details: SF-268, 48 h; summary of the method: as §1
HCC 2998 = test: Growth inhibition of human HCC2998 cells after 48 hrs by SRB assay; type: functional; details: HCC 2998, 48 h
MCF7 [6] = test: Antiproliferative activity against human MCF7 cells after 24 hrs by SRB assay; type: functional, cell-based; details: MCF7, 24 h
Summary of the method: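 MCF-7 cells are grown for 24 h with or without drug, then for a further 48 h. Total cell protein is measured by sulforhodamine B staining, and the IC₅₀ is derived from it.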

MCF7 [7] = test: Growth inhibition of human MCF7 cells after 48 hrs by SRB assay; type: functional; details: MCF7, 48 h; summary of the method: as §1
NCI-H522 = test: Growth inhibition of human NCI-H522 cells after 48 hrs by SRB assay; type: functional; details: NCI-H522, 48 h
LOX IMVI = test: Growth inhibition of human LOXIMVI cells after 48 hrs by SRB assay; type: functional; summary of the method: as §1
MOLT-4 = test: Growth inhibition of human MOLT4 cells after 48 hrs by SRB assay; type: functional; details: MOLT-4, 48 h
786-0 = test: Growth inhibition of human 786-0 cells after 48 hrs by SRB assay; type: functional; details: 786-0, 48 h; summary of the method: as §1
OVCAR-5 = test: Growth inhibition of human OVCAR5 cells after 48 hrs by SRB assay; type: functional; details: OVCAR-5, 48 h; summary of the method: as §1

Compound COc1ccc(/C=C/C(=O)c2cc(OC)c(OC)c(OC)c2)cc1B(O)O has a GI50 (HOP-62) of 98 nM, an IC50 [1] of 31000 nM and a GI50 (SF-295) of 2730 nM. It also gave a GI50 (NCI-H322M) of 8440 nM, a GI50 (OVCAR-8) of 300 nM and an Activity (MCF7 [2]) of 14%. It also gave a GI50 (SK-MEL-2) of 3330 nM, a GI50 (A498) of 4760 nM and a GI50 (SN12C) of 460 nM. For the same compound, the GI50 (NCI/ADR-RES) was 50 nM, the GI50 (ACHN) was 520 nM and the GI50 (DU-145) was 50 nM. It also gave a GI50 (TK-10) of 20900 nM, an inhibition [3] of 4.4% and a GI50 (UACC-62) of 34 nM. For the same compound, the Activity (MCF7 [4]) was 7.4%, the GI50 (UACC-257) was 4410 nM and the GI50 (NCI-H460) was 28 nM. For the same compound, the inhibition (HUVEC) was “Active”, the GI50 (SK-MEL-5) was 310 nM and the GI50 (A549) was 450 nM. For the same compound, the inhibition [5] was 56%, the GI50 (OVCAR-3) was 2080 nM and the GI50 (UO-31) was 320 nM. The GI50 (SF-268) was 800 nM, the GI50 (HCC 2998) was 410 nM and the IC50 (MCF7 [6]) was 900 nM. The GI50 (MCF7 [7]) was 34 nM, the GI50 (NCI-H522) was 200 nM and the GI50 (LOX IMVI) was 60 nM. For the same compound, the GI50 (MOLT-4) was 3600 nM, the GI50 (786-0) was 390 nM and the GI50 (OVCAR-5) was 1810 nM.
